This is an account of results in ChEMBL document CHEMBL1153117, “Synthesis of substituted aryloxy alkyl and aryloxy aryl alkyl imidazoles as antileishmanial agents” (Bioorg Med Chem Lett, 2010).

Series [1] deals with Leishmania donovani. Description: Antileishmanial activity against Leishmania donovani promastigotes at 10 ug/mL. The class given is functional. Put shortly:
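L. donovani promastigotes exposed in vitro to 10 µg/mL. Result expressed as percent inhibition.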

Series [2] relates to Leishmania donovani. Description: Antileishmanial activity against Leishmania donovani amastigotes. The class given is functional, organism-based. Put shortly: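 Intracellular L. donovani amastigotes tested in vitro, with sodium stibogluconate, pentamidine and amphotericin B as controls. IC50 (µg/mL) was obtained by nonlinear regression of the concentration–response curve using the four-parameter Hill equation.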

Series [3] can be described thus: Cytotoxicity against mouse J774A1 cells by MTT assay. The class given is cell-based, J774.A1. Put shortly: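 Mouse macrophage line J-774-A-1 tested for cytotoxicity. Viability was read by MTT assay. CC50 (µg/mL) was estimated by the Huber and Koella method.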
(In general: Tetrazolium dyes change colour on reduction, which living cells bring about.)

Series [4] can be described thus: (§1) Selectivity index, ratio of CC50 for mouse J774A1 cells to IC50 for Leishmania donovani amastigotes. The class given is functional, J774.A1. A digest of the protocol: (§2)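 Computed as CC50 in the J-774-A-1 macrophage MTT assay divided by anti-amastigote IC50. The IC50 came from a four-parameter Hill fit of the concentration–response curve.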
Series [5] has as its system Leishmania donovani. The series is described as follows: Antileishmanial activity against Leishmania donovani infected in hamster assessed inhibition of parasite growth at 50 mg/kg, ip for 10 days. The class given is functional. Particulars: 240 h, route intraperitoneal; call rule not given here. Put shortly:
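Hamster model (Mesocricetus auratus) infected with L. donovani. Dosed intraperitoneally at 50 mg/kg × 10. Read-out was percent inhibition of parasite growth.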

The test system of series [6] is Leishmania donovani. The series is described as follows: Antileishmanial activity against Leishmania donovani infected in hamster assessed inhibition of parasite growth at 40 mg/kg. The class given is functional.
For the next series, the system named is J774.A1. The series is described as §1. The class given is functional. A digest of the protocol: as §2
Series [7] concerns Leishmania donovani. Description: Antileishmanial activity against Leishmania donovani infected in hamster assessed inhibition of parasite growth at 20 mg/kg. The class given is functional, organism-based. More on the design: dose 20 mg/kg.
Series [8] concerns Leishmania donovani. Description: Antileishmanial activity against Leishmania donovani promastigotes. The class given is functional, organism-based.
In series [9] the test system is Leishmania donovani. The series is described as follows: Antileishmanial activity against Leishmania donovani infected in hamster assessed inhibition of parasite growth at 8 mg/kg, iv for 5 days. The class given is functional. Particulars: 120 h.
The mark [10] stands for this setting: Leishmania donovani, read-out: IC50.

≈ marks a conversion by molar mass, not a printed value.

For `O=[N+]([O-])c1ccccc1OC(COc1ccccc1)Cn1ccnc1` (stereo unspecified), the inhibition (usually how much of the control response was suppressed) at 10 µg/mL with Leishmania donovani [1] came to 95.5%. Further, the IC50 (as a rule, the concentration that inhibits the measured activity by half) in the series with Leishmania donovani [2] (setting [10]) stood at 4.82 µg/mL (≈ 14.2 µM). Besides, half-maximal cytotoxicity in [3] (CC50) was put at 36.2 µg/mL (≈ 107 µM). Further, in [4], the “Ratio CC50/IC50” value stood at 7.51.
Turning to `FC(F)(F)c1ccc(OC(COc2ccccc2)Cn2ccnc2)cc1` (stereo unspecified), testing at 10 µg/mL in the series on Leishmania donovani [1] gave an inhibition of 100%. The IC50 in the series on Leishmania donovani [2] (setting [10]) was 0.56 µg/mL (≈ 1.55 µM). The CC50 (usually the concentration giving 50% cytotoxicity) in series [3] stood at 17.9 µg/mL (≈ 49.3 µM). Moreover, the “Ratio CC50/IC50” value in [4] is 31.89. Further, testing at 50 mg/kg in the series on Leishmania donovani [5] gave an inhibition in vivo of 58%.
For the molecule `O=[N+]([O-])c1ccc(OC(Cn2ccnc2)c2ccccc2)c(F)c1` (stereo unspecified), 10 µg/mL produced 94.6% inhibition with Leishmania donovani [1]. Besides, in the series on Leishmania donovani [2] (setting [10]), the IC50 came to 2.76 µg/mL (≈ 8.43 µM). This molecule also had a CC50 in [3] of 21.2 µg/mL (≈ 64.9 µM). Further, the “Ratio CC50/IC50” value in series [4] is recorded as 7.69.
With `O=[N+]([O-])c1ccccc1OC(CCn1ccnc1)c1ccccc1` (stereo unspecified), the inhibition at 10 µg/mL in the series with Leishmania donovani [1] came out at 100%. In addition, the IC50 with Leishmania donovani [2] (setting [10]) turned out to be 0.48 µg/mL (≈ 1.48 µM). For the same molecule, the CC50 in series [3] amounted to 18 µg/mL (≈ 55.5 µM). The inhibition in vivo (in general, the drop in the measured response relative to a control, in per cent) at 50 mg/kg with Leishmania donovani [5] stood at 52%.
In turn, `CC(CCn1ccnc1)Oc1ccc(C(F)(F)F)cc1` (stereo unspecified) had an inhibition at 10 µg/mL in the series on Leishmania donovani [1] of 100%. The IC50 in the series on Leishmania donovani [2] (setting [10]) amounted to 8.08 µg/mL (≈ 28.4 µM). The midpoint of cytotoxicity in series [3], the CC50, lay at 7.5 µg/mL (≈ 26.4 µM). Moreover, the “Ratio CC50/IC50” value in series [4] was 0.88.
Regarding `CC(CCn1ccnc1)Oc1ccc([N+](=O)[O-])cc1` (stereo unspecified), the inhibition at 10 µg/mL with Leishmania donovani [1] turned out to be 100%. The IC50 entry in the series on Leishmania donovani [2] is reported as “Not Active”. The CC50 in [3] came to 24.1 µg/mL (≈ 92.2 µM).
In the series with Leishmania donovani [1], `FC(F)(F)c1ccc(OC(Cn2ccnc2)c2ccccc2)cc1` (stereo unspecified) had an inhibition at 10 µg/mL of 98.6%. Also, the IC50 with Leishmania donovani [2] (setting [10]) came out at 2.05 µg/mL (≈ 6.17 µM). Besides, in [3], the CC50 was found to be 28.4 µg/mL (≈ 85.6 µM). In [4], the “Ratio CC50/IC50” value came to 13.85. This molecule also showed an inhibition in vivo at 50 mg/kg in the series with Leishmania donovani [5] of 46%.
On the same counts, the results for `FC(F)(F)c1ccc(OC(CCn2ccnc2)c2ccccc2)cc1` (stereo unspecified) are 100%, 0.47 µg/mL (≈ 1.36 µM), 17.2 µg/mL (≈ 49.8 µM), 36.68 and 60%.
For `N=C(N)c1ccc(OCCCCCOc2ccc(C(=N)N)cc2)cc1` [PENTAMIDINE], the IC50 in the series with Leishmania donovani [2] (setting [10]) was determined as 12.1 µg/mL (≈ 35.6 µM). The same molecule came in with an inhibition in vivo at 40 mg/kg with Leishmania donovani [6] of 92%.
As for `CC(CCn1ccnc1)Oc1ccccc1[N+](=O)[O-]` (stereo unspecified), the inhibition at 10 µg/mL in the series with Leishmania donovani [1] turned out to be 100%. Moreover, the IC50 in the series with Leishmania donovani [2] (setting [10]) was found to be 8.43 µg/mL (≈ 32.3 µM). The same molecule returned a CC50 in series [3] of over 100 µg/mL. Further, the “Ratio CC50/IC50” value in series [4] is reported as over 11.86.
On the same counts, the results for `O=[N+]([O-])c1ccccc1OC(Cn1ccnc1)c1ccccc1` (stereo unspecified) are 97.5%, 2.25 µg/mL (≈ 7.27 µM), 25.1 µg/mL (≈ 81.3 µM) and 11.17.
On the same counts, the results for `O=[N+]([O-])c1ccc(OC(COc2ccccc2)Cn2ccnc2)c(F)c1` (stereo unspecified) are 98.2%, 5.13 µg/mL (≈ 14.4 µM), 29.6 µg/mL (≈ 82.8 µM) and 5.76.
The corresponding values for `C[C@@H](Cn1ccnc1)[C@@H](Oc1ccccc1[N+](=O)[O-])c1ccccc1` (relative stereo) are 95%, 2.27 µg/mL (≈ 6.73 µM), 22.1 µg/mL (≈ 65.7 µM) and 9.75.
`O=[N+]([O-])c1ccc(OC(Cn2ccnc2)c2ccccc2)cc1` (stereo unspecified) had an inhibition at 10 µg/mL in the series with Leishmania donovani [1] of 95.5%. Also, the IC50 with Leishmania donovani [2] (setting [10]) stood at 3.71 µg/mL (≈ 12 µM). In series [3], this molecule showed a CC50 of 25.2 µg/mL (≈ 81.5 µM). The “Ratio CC50/IC50” value in [4] was 6.79.
Consider `CC(CCn1ccnc1)Oc1ccc([N+](=O)[O-])cc1C(F)(F)F` (stereo unspecified), for which the inhibition at 10 µg/mL in the series with Leishmania donovani [1] is 100%. Moreover, in the series on Leishmania donovani [2] (setting [10]), the IC50 came out at 9.97 µg/mL (≈ 30.3 µM). In series [3], this molecule displayed a half-maximal cytotoxic concentration (CC50) of 7.73 µg/mL (≈ 23.5 µM). The “Ratio CC50/IC50” value in series [4] came to 0.97.
The corresponding values for `C[C@@H](Cn1ccnc1)[C@@H](Oc1ccc(C(F)(F)F)cc1)c1ccccc1` (relative stereo) are 100%, 1.85 µg/mL (≈ 5.13 µM), 21.7 µg/mL (≈ 60.3 µM) and 11.75.
On the same counts, the results for `O=[N+]([O-])c1ccc(OC(CCn2ccnc2)c2ccccc2)c(F)c1` (stereo unspecified) are 96.3%, 2.83 µg/mL (≈ 8.29 µM), 25.1 µg/mL (≈ 73.5 µM) and 8.86.
In the series with Leishmania donovani [1], `O=[N+]([O-])c1ccc(OC(COc2ccccc2)Cn2ccnc2)cc1` (stereo unspecified) yielded an inhibition at 10 µg/mL of 93.8%. Moreover, the IC50 in the series on Leishmania donovani [2] (setting [10]) was found to be 5.62 µg/mL (≈ 16.6 µM). The molecule further gave a CC50 in series [3] of 28.1 µg/mL (≈ 82.9 µM). Also, in [4], the “Ratio CC50/IC50” value came to 5.
Take `CC(CCn1ccnc1)Oc1ccc([N+](=O)[O-])cc1F` (stereo unspecified): the inhibition at 10 µg/mL in the series on Leishmania donovani [1] was found to be 100%. Besides, the IC50 entry in the series with Leishmania donovani [2] was “Not Active”. The molecule also yielded a CC50 in series [3] of 15 µg/mL (≈ 53.7 µM).
As for sodium stibogluconate, the Ratio CC50/IC50 with J774.A1 was found to be 6.38. For the same molecule, the inhibition in the series with Leishmania donovani [7] amounted to 84.1%.
Turning to `C[C@@H]1[C@H](O)[C@@H](C)/C=C/C=C/C=C/C=C/C=C/C=C/C=C/[C@H](O[C@@H]2O[C@H](C)[C@@H](O)[C@H](N)[C@@H]2O)C[C@@H]2O[C@](O)(C[C@@H](O)C[C@@H](O)[C@H](O)CC[C@@H](O)C[C@@H](O)CC(=O)O[C@H]1C)C[C@H](O)[C@H]2C(=O)O` [AMPHOTERICIN B], the IC50 turned out to be 0.05 µg/mL (≈ 0.0541 µM) in the series on Leishmania donovani [2] (setting [10]) and 0.008 µg/mL (≈ 0.00866 µM) in the series with Leishmania donovani [8]. It took 7.24 µg/mL (≈ 7.83 µM) to reach half-maximal cytotoxicity in [3] (CC50). Moreover, in series [4], the “Ratio CC50/IC50” value is given as 144.8. Further, the inhibition in vivo at 8 mg/kg in the series with Leishmania donovani [9] was 92.2%.
The molecule `O=[N+]([O-])c1ccc(OC(CCn2ccnc2)c2ccccc2)cc1` (stereo unspecified) displayed an inhibition at 10 µg/mL in the series on Leishmania donovani [1] of 99%. The half-maximal inhibitory concentration (IC50) in the series on Leishmania donovani [2] (setting [10]) is 3.82 µg/mL (≈ 11.8 µM). In addition, the CC50 in [3] came to 25.1 µg/mL (≈ 77.6 µM). Also, in series [4], the “Ratio CC50/IC50” value stood at 6.57.
